Reference: ChEMBL document CHEMBL1240495, “Alpha,beta-unsaturated N-acylpyrrole peptidyl derivatives: new proteasome inhibitors” (J Med Chem, 2010)
Peptide text beside a SMILES is read from it. * marks the point of attachment. Cbz = O=C(OCc1ccccc1)*

Key:
[1] = Cytotoxicity against human LCL cells at 10 uM after 3 days by trypan blue exclusion assay; assay type: cell-based; conditions: 72 h
Summary of the method: (§1)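 LCL and Burkitt's lymphoma JiJoye cells seeded in duplicate at 50 × 10³ cells/mL in medium with 10% FCS. Exposed to 0.1–10 μM compound or medium alone. Viability and proliferation followed for 3 days by Trypan blue exclusion and cell counting.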

[2] = tested on: JIYOYE; assay: Cytotoxicity against human Jijoye cells at 10 uM after 3 days by trypan blue exclusion assay; assay type: cell-based; conditions: 72 h; summary of the method: as §1
[3] = Inhibition of trypsin-like activity of 20S proteasome beta 2 in human LCL cells after 12 hrs by in vivo assay
Summary of the method: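 LCLs exposed to inhibitor for 12 h at 37 °C. Proteasomes then partially purified and incubated 30 min at 37 °C in activity buffer with Suc-LLVY-AMC (chymotrypsin-like), Boc-LRR-AMC (trypsin-like) or Z-LLE-AMC (postacidic). Fluorescence read at ex 360/em 465 nm.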

[4] = Inhibition of chymotrypsin-like activity of 20S proteasome in human LCL cells after 12 hrs
[5] = tested on: 20S proteasome beta1 subunit (Homo sapiens); assay: Inhibition of PGPH catalytic activity of 20S proteasome beta1 in human LCL cells after 12 hrs
[6] = Inhibition of trypsin-like activity of 20S proteasome beta2 from human LCL cells after 30 mins
[7] = tested on: 20S proteasome beta1 subunit (Homo sapiens); assay: Inhibition of PGPH catalytic activity of 20S proteasome beta1 in human LCL cells after 12 hrs by in vivo assay
[8] = tested on: 20S proteasome beta5 subunit (Homo sapiens); assay: Inhibition of chymotrypsin-like activity of 20S proteasome beta5 in human LCL cells after 12 hrs by in vivo assay

Compound | Activity [1] | Activity [2] | IC50 [3] [nM] | IC50 [4] [nM] | IC50 [5] [nM] | IC50 [6] [nM] | IC50 [7] [nM] | IC50 [8] [nM]
Cc1c(O)cccc1C(=O)N[C@@H](CC(C)C)C(=O)N[C@@H](CC(C)C)C(=O)N[C@H](/C=C/C(=O)n1cccc1)CC(C)C | Not Active | Not Active | > 10000 | 3630 | 65 | > 10000 | 135 | 5600
CC[C@H](C)[C@H](NC(=O)[C@H]([C@@H](C)CC)N(C)C(C)=O)C(=O)N[C@H](C(=O)N[C@@H](CC(C)C)C(=O)[C@@]1(C)CO1)[C@@H](C)O [EPOXOMYCIN] |  |  |  | 5 |  |  |  | 
CC(C)C[C@@H](/C=C/C(=O)n1cccc1)NC(=O)[C@H](CO)NC(=O)[C@@H](NC(=O)CCCCCCCNC(=O)OCc1ccccc1)C(C)C | Not Active | Not Active | > 10000 | 5080 | 36 | > 10000 | 58 | > 10000
CC(C)C[C@@H](C=O)NC(=O)[C@H](CC(C)C)NC(=O)[C@H](CC(C)C)NC(=O)OCc1ccccc1 [MG-132] (Cbz-Leu-Leu-Leu-aldehyde) |  |  |  | 2 |  | 1080 |  | 
CC(C)C[C@@H](/C=C/C(=O)n1cccc1)NC(=O)[C@H](CO)NC(=O)[C@@H](NC(=O)CCCCCNC(=O)OCc1ccccc1)C(C)C |  |  | > 10000 | > 10000 | 97 | > 10000 | 147 | > 10000
CC(C)C[C@@H](/C=C/C(=O)n1cccc1)NC(=O)[C@H](CC(C)C)NC(=O)[C@H](CC(C)C)NC(=O)CCCCCNC(=O)OCc1ccccc1 |  |  |  | > 10000 | 155 | > 10000 |  | 
CC(C)C[C@@H](/C=C/C(=O)n1cccc1)NC(=O)[C@H](CO)NC(=O)[C@@H](NC(=O)OCc1ccccc1)C(C)C |  |  |  | > 10000 | 122 | > 10000 |  | 
CC(C)C[C@@H](/C=C/C(=O)n1cccc1)NC(=O)[C@H](CC(C)C)NC(=O)[C@H](CC(C)C)NC(=O)CCCCCCCNC(=O)OCc1ccccc1 |  |  | > 10000 | > 10000 | 62 | > 10000 | 116 | > 10000
Cc1c(O)cccc1C(=O)N[C@H](C(=O)N[C@@H](CO)C(=O)N[C@H](/C=C/C(=O)n1cccc1)CC(C)C)C(C)C |  |  |  | > 10000 | 178 | > 10000 |  | 
CC(C)C[C@@H](/C=C/C(=O)n1cccc1)NC(=O)[C@H](CC(C)C)NC(=O)[C@H](CC(C)C)NC(=O)OCc1ccccc1 |  |  |  | 7890 | 91 | > 10000 |  | 
